Experimental data: ChEMBL document CHEMBL5252539, “In vitro biological evaluation of new antimycobacterial salicylanilide-tuftsin conjugates” (Eur J Med Chem, 2017)
Values after ≈ are worked out from the molar mass of the structure shown. Active and inactive are the calls of the source. The rule behind the calls is not given here. *1 amine or outer side, *2 acyl side, *3 side chain or, on linkers, in order; H or OH if unused. Where a SMILES comes first, the peptide text is derived from it. [ ]: non-standard residue; d: D form. The star is where a group is joined. X1 = C/C(=N\OCC(=O)[*:2])c1ccc(N[*:1])cc1; Benzoyl(5-Br-2-OH) = O=C(c1cc(Br)ccc1O)*

Legend:
[1] = tested on: Mycobacterium tuberculosis; assay: Antimycobacterial activity against isoniazid and rifampicin resistant Mycobacterium tuberculosis A8 ATCC 35822 assessed as reduction in bacterial growth after 28 days by serial dilution method; assay type: functional; conditions: A8 ATCC 35822, 672 h, time 28 day
Method in brief: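 Broth MIC in Sula semisynthetic medium, pH 6.5; 4-week incubation, with 21-day values […] where indicated. Drug-free inoculated bacteria served as growth control. MIC also expressed as drug content (µg/mL) = MIC (µM) × average SAL molar mass × number of SAL per conjugate / 1000.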

[2] = tested on: Mycobacterium tuberculosis; assay: Antimycobacterial activity against isoniazid and rifampicin resistant Mycobacterium tuberculosis A8 ATCC 35822 assessed as reduction in colony forming unit after 28 days by serial dilution method; assay type: functional, organism-based; conditions: time 28.0 day
Method in brief: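 After the 4-week MIC incubation in Sula semisynthetic medium (pH 6.5), growth inhibition confirmed by plating on Löwenstein-Jensen solid medium and counting colony forming units.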

| SMILES | MIC [1] | Activity [2] |
| --- | --- | --- |
| O=C(Nc1ccc(Cl)c(Cl)c1)c1cc(Cl)ccc1O | 1.6 µM (≈ 0.507 µg/mL) | – |
| O=C(Nc1ccc(C(F)(F)F)cc1)c1cc(Cl)ccc1O | 1.6 µM (≈ 0.505 µg/mL) | – |
| O=C(Nc1ccc(C(F)(F)F)cc1)c1cc(Br)ccc1O | 2.8 µM (≈ 1.01 µg/mL) | – |
| CC(=O)c1ccc(NC(=O)c2cc(Cl)ccc2O)cc1 | 17.3 µM (≈ 5.01 µg/mL) | Active |
| O=C(Nc1ccc(Cl)c(Cl)c1)c1cc(Br)ccc1O | 2.8 µM (≈ 1.01 µg/mL) | – |
| C/C(=N\OCC(=O)NCC(=O)N[C@@H](Cc1ccccc1)C(=O)N[C@@H](CC(C)C)C(=O)NCC(=O)N[C@H](C(=O)N[C@@H](CCCCN)C(=O)N1CCC[C@H]1C(=O)N1CCC[C@H]1C(=O)N[C@@H](CCCNC(=N)N)C(=O)O)[C@@H](C)O)c1ccc(NC(=O)c2cc(Br)ccc2O)cc1 | 73.5 µM (≈ 100 µg/mL) | – |
| C/C(=N\OCC(=O)N[C@H](C(=O)N[C@@H](CCCCN)C(=O)N1CCC[C@H]1C(=O)N1CCC[C@H]1C(=O)N[C@@H](CCCNC(=N)N)C(=O)O)[C@@H](C)O)c1ccc(NC(=O)c2cc(Br)ccc2O)cc1 | 101 µM (≈ 100 µg/mL) | – |
| O=Cc1ccc(O)c(C(=O)Nc2ccc(C(F)(F)F)cc2)c1 | 64.7 µM (≈ 20 µg/mL) | Active |
| CC(=O)c1ccc(NC(=O)c2cc(Br)ccc2O)cc1 | 15 µM (≈ 5.01 µg/mL) | Active |
| C/C(=N\OCC(=O)NCC(=O)N[C@@H](Cc1ccccc1)C(=O)N[C@@H](CC(C)C)C(=O)NCC(=O)N[C@H](C(=O)N[C@@H](CCCCN)C(=O)N1CCC[C@H]1C(=O)N[C@@H](CCCNC(=N)N)C(=O)O)[C@@H](C)O)c1ccc(NC(=O)c2cc(Br)ccc2O)cc1 | 79.1 µM (≈ 100 µg/mL) | – |
| C/C(=N\OCC(=O)NCC(=O)N[C@@H](Cc1ccccc1)C(=O)N[C@@H](CC(C)C)C(=O)NCC(=O)N[C@H](C(=O)N[C@@H](CCCCN)C(=O)N1CCC[C@H]1C(=O)N[C@@H](CCCCN)C(=O)NCC(N)=O)[C@@H](C)O)c1ccc(NC(=O)c2cc(Br)ccc2O)cc1 ({Benzoyl(5-Br-2-OH)}-[X1]GFLGTKPKG-NH2) | 77.4 µM (≈ 100 µg/mL) | Active |
| C/C(=N\OCC(=O)NCC(=O)N[C@@H](Cc1ccccc1)C(=O)N[C@@H](CC(C)C)C(=O)NCC(=O)N[C@H](C(=O)N[C@@H](CCCCN)C(=O)N1CCC[C@H]1C(=O)N[C@@H](CCCCN)C(=O)NCC(=O)O)[C@@H](C)O)c1ccc(NC(=O)c2cc(Br)ccc2O)cc1 ({Benzoyl(5-Br-2-OH)}-[X1]GFLGTKPKG-OH) | 77.3 µM (≈ 100 µg/mL) | Active |
| C/C(=N\OCC(=O)N[C@H](C(=O)N[C@@H](CCCCN)C(=O)N1CCC[C@H]1C(=O)N[C@@H](CCCCN)C(=O)NCC(N)=O)[C@@H](C)O)c1ccc(NC(=O)c2cc(Br)ccc2O)cc1 ({Benzoyl(5-Br-2-OH)}-[X1]TKPKG-NH2) | 109 µM (≈ 100 µg/mL) | Active |
| C/C(=N\OCC(=O)N[C@H](C(=O)N[C@@H](CCCCN)C(=O)N1CCC[C@H]1C(=O)N[C@@H](CCCCN)C(=O)NCC(=O)O)[C@@H](C)O)c1ccc(NC(=O)c2cc(Br)ccc2O)cc1 ({Benzoyl(5-Br-2-OH)}-[X1]TKPKG-OH) | 109 µM (≈ 100 µg/mL) | Active |
| C/C(=N\OCC(=O)N[C@H](C(=O)N[C@@H](CCCCN)C(=O)N1CCC[C@H]1C(=O)N[C@@H](CCCNC(=N)N)C(=O)O)[C@@H](C)O)c1ccc(NC(=O)c2cc(Br)ccc2O)cc1 ({Benzoyl(5-Br-2-OH)}-[X1]TKPR-OH) | 112 µM (≈ 100 µg/mL) | Active |
| NNC(=O)c1ccncc1 [ISONIAZID] | 7.3 µM (≈ 1 µg/mL) | Active |
